# From PubChem BioAssay
# DENV2 CPE rescue: DENV2-induced cell death inhibition | 350,000 compounds, 1.7% hits | AID 651640 | DENV2-infected cells, cytopathic effect rescue, plate reader | CPE inhibition, % at 9.99 µM; in the data active = CPE inhibition above about 20%, passing the limit was not always enough; inconclusive = no clear call, values can overlap the other calls; tested in BHK-21 cells;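 also: 0% = median of neutral control wells and 100% = median of positive control wells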
# PglD DTNB: blocks C. jejuni PglD acetyltransferase activity; purified PglD enzyme, DTNB colorimetric CoA detection; inhibition, % at 12.5 µM; 360,000 compounds, 0.098% hits; AID 602405; in the data active = inhibition above about 16%, passing the limit was not always enough; inconclusive = no clear call, values can overlap the other calls
# Env fusion inh: HIV envelope-mediated fusion inhibition; HeLa-JRFL Env/CEM21 cell fusion, luciferase; 360,000 compounds, 1.1% hits; inhibition, % at 12.3 µM;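 active = mean replicate inhibition score of at least 50 and every replicate individually at or above 50; inconclusive = only one of the two criteria met; inactive = mean below 50 and not all replicates reaching 50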;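 also: 0% = plate neutral controls and 100% = maraviroc near 300 nM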
# FN deposition inh: fibronectin deposition inhibition; AH1F fibroblasts, Alexa488-fibronectin deposition fluorescence, overnight; inhibition, % at 12.6 µM; 350,000 compounds, 0.086% hits; AID 743247;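 active = mean inhibition across replicates of 30% or more, regardless of how many single replicates reach that level; inconclusive = mean under 30% yet at least half of replicates reach 30%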;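 also: positive control wells lacked labelled fibronectin entirely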
#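 Material – AH1F fibroblast monolayer, labelled fibronectin deposition · Reagent – labelled fibronectin 24 nM · Timing – 1 h adhesion, overnight exposure · Measured by – fluorescence at 485 nm excitation, 525 nm emission · Read-out – inhibition of fibronectin deposition signal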
# rRNA inh HTS: inhibits bacterial ribosomal RNA function over humanized ribosomes | E. coli WT GFP vs humanized-ribosome RFP mutants, fluorescence, 24 h; active compounds read low; DMSO median 0, no signal -100 | GFP signal change (wild-type ribosome), % (concentration not given with the values) | 350,000 compounds, 1.6% hits | AID 720706;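 active = significant combined selectivity score with lowered wild-type GFP, culture density cut under 30%, mutant RFP and density less affected; inactive = any of these conditions unmet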
# PGC1a acetyl inh: lowers PGC1a acetylation signal in U2OS cells; AlphaScreen anti-acetyl-lysine; with virally co-expressed GCN5 acetyltransferase; inhibition, % at 15.6 µM; 350,000 compounds, 0.17% hits; AID 651687;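 active = every replicate shows inhibition of at least 40%; inconclusive = mean inhibition at least 40% but some replicate below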;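 also: 0% = neutral control wells and 100% = positive control wells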
# The depositor's hits bear a star; ? = inconclusive; · = no result given; [ ] = remark or other dose. This is a sample that favours compounds with a hit; in the whole collection about 3.5% have one here.
SMILES,DENV2 CPE rescue,PglD DTNB,Env fusion inh,FN deposition inh,rRNA inh HTS,PGC1a acetyl inh
COc1ccc2nc(C)cc(C(=O)O)c2c1,·,-2,·,·,·,6
Cc1cccc(OC(C)C(=O)Nc2nc(-c3ccncc3)cs2)c1 (centres undefined),106*,-6,2,4,2,2
C[C@H]1CN([C@@H](C)CO)C(=O)c2cc(C#CCN(C)C)cnc2O[C@@H]1CN(C)C(=O)c1cnccn1,-3,-6,·,·,3,-6
COc1ccc(S(=O)(=O)N(C)C[C@@H]2Oc3ccc(NC(=O)Nc4ccccc4)cc3C(=O)N([C@@H](C)CO)C[C@H]2C)cc1,35*,-4,11[16.7 µM],·,-5,0
Cc1cccc(N2CC(C(=O)Nc3ccc(S(=O)(=O)N4CCOCC4)cc3)CC2=O)c1C (centres undefined),1,1,4,11,1,·
COc1ccc(CN2CCNC(=O)C2CC(=O)NCCCn2nnc3ccccc32)cc1C (centres undefined),3,3,61*,-7,14,6
C[C@@H]1CN([C@@H](C)CO)C(=O)c2cc(NS(=O)(=O)c3ccc(F)cc3)ccc2O[C@@H]1CN(C)S(=O)(=O)c1cccs1,28*,4,-33[16.7 µM],1,-5,-4
CC1(C)c2ccccc2C(=O)c2ccccc21,6,-2,-16,·,-22*,-7
Nc1cc2c(cc1Br)[nH]c(=O)c1ccccc12,5,·,83*,-4,-13,11
CCc1c(O)nc(SCC(=O)Nc2nc3ccccc3s2)n(C2CCCCC2)c1=O,-5,3,5,1,-17*,2
O=C(N/N=C/C(Cl)=C/c1ccccc1)c1ccccn1,15,·,-62,-2,-15*,·
C[C@H](CO)N1C[C@H](C)[C@H](CN(C)C(=O)NC2CCCCC2)Oc2ccc(NC(=O)CCCCCC(=O)Nc3ccccc3N)cc2CC1=O,13,0,-8[16.7 µM],-7,-2,4
CO[C@@H]1CN(C)C(=O)c2ccc(NC(C)=O)cc2OC[C@@H](C)N(S(C)(=O)=O)C[C@H]1C,94*,-1,4[16.7 µM],-6,2,·
CCOc1ccc(NC(=O)N(CCC(C)C)C2CCN(C(C)=O)CC2)cc1,·,-2,-25,0,·,3
Cc1ccccc1S(=O)(=O)N1CCCCN2[C@H](C1)[C@H](c1ccc(-c3ccccc3)cc1)[C@@H]2CO,2,1,·,·,·,-1
O=C(Nc1ccc(F)cc1)N1C[C@@H]2[C@H](c3ccccc31)[C@@H](CO)N2C(=O)c1ccccn1,-4,1,·,·,0,-2
O=C(C1CC1)N1C[C@@H]2[C@H](c3ccccc31)[C@@H](CO)N2S(=O)(=O)c1ccccc1,-5,2,·,-3,-2,-5
COc1ccc(C(=O)Nc2ccc3ncccc3c2)cc1,4,-4,-24,-8,-4,·
Fc1ccccc1NC(=S)Nn1cnnc1,44*,3,0,0,7,1
CCOC(=O)c1sc2nc(NC(=O)C3CC3)sc2c1C,9,2,-43,5,-3,-5
COc1ccc(Cl)cc1NC(=O)CSc1nc(N2CCOCC2)nc(N2CCOCC2)n1,-13,-3,16,4,11,11
O=C(C[C@@H]1C=C[C@H](NC(=O)Nc2cccc(F)c2)[C@H](CO)O1)NCC1CC1,5,1,-2[16.7 µM],2,-3,5
COc1cccc(C#Cc2ccc([C@@H]3[C@H](CO)N4C(=O)CN(S(=O)(=O)c5ccccc5C)C[C@@H]34)cc2)c1,-8,·,·,·,1,-5
Cc1nc2c(-c3ccc(F)cc3)c(C)nn2c(C)c1CCC(=O)N1CCC(Cc2ccccc2)CC1,-7,2,55*,-4,12,0
CC(C)NC(=O)Nc1cccc2c1O[C@H](CN(C)Cc1ccc(C(=O)Nc3ccccc3N)cc1)[C@H](C)CN([C@@H](C)CO)C2=O,21*,·,·,·,1,-1
SMILES,DENV2 CPE rescue,PglD DTNB,Env fusion inh,FN deposition inh,rRNA inh HTS,PGC1a acetyl inh
O=C(/C=C/c1cccnc1)/C=C/c1cccnc1,-5,4,2,5,-5,81*
C[C@@H]1CCCCO[C@@H](CN(C)C(=O)c2ccccc2)[C@H](C)CN([C@@H](C)CO)C(=O)c2cc(N(C)C)ccc2O1,-4,0,-28[16.7 µM],·,0,0
CCc1nc(N2CCCCC2)c2oc3ccccc3c2n1,·,·,69*,4,·,-15
C[C@@H]1CN([C@H](C)CO)C(=O)c2cc(NC(=O)c3ccccc3)ccc2O[C@@H](C)CCCCO[C@@H]1CN(C)C(=O)c1ccccc1,·,3,-3[16.7 µM],-1,-3,3
N#Cc1c(N)nc(SCc2ccccn2)c(C#N)c1-c1cccs1,·,-5,56*,10,·,10
O=C1CCCC/C=C\C[C@H](CC(=O)N(CCO)Cc2ccccc2)C(=O)NC[C@H](c2ccccc2)O1,130*,2,-7,13,-4,·
CCC(=O)Nc1ccc2c(c1)C(=O)N(C)C[C@@H](OC)[C@@H](C)CN(Cc1cccc(F)c1)[C@H](C)CO2,-4,-2,·,3,-7,-8
O=C(COC(=O)C1CC(=O)N(Cc2ccco2)C1)Nc1ccccc1[N+](=O)[O-] (centres undefined),-7,1,-1,-5,4,2
C[C@H]1CN([C@@H](C)CO)C(=O)c2cc(NC(=O)NC3CCCCC3)ccc2O[C@@H]1CN(C)Cc1ccc(C(=O)O)cc1,-5,-3,·,·,3,3
O=C(C[C@H]1CC[C@@H]2[C@H](COC[C@H](O)CN2C(=O)c2cccnc2)O1)NCC1CC1,3,-2,·,-12,3,6
CCCC#Cc1ccc([C@@H]2[C@H]3CN(C(=O)Nc4ccc(F)cc4)CC(=O)N3[C@H]2CO)cc1,42*,·,·,·,-43,-8
CO[C@H]1CN(C)C(=O)c2ccc(NC(=O)Cc3ccccc3)cc2OC[C@H](C)NC[C@H]1C,-3,0,2[16.7 µM],-1,1,-3
CCC(=O)Nc1ccc2c(c1)C(=O)N(C)C[C@@H](OC)[C@H](C)CN(C(=O)c1ccccn1)[C@H](C)CO2,43*,-2,·,11,3,5
Cc1cc(-c2onc(C)c2C(=O)Oc2ccc(Cl)cc2)no1,73*,·,1,5,-15,-6
Cc1noc(C)c1NC(=O)N(C)C[C@@H]1Oc2ccc(NS(=O)(=O)c3ccc(Cl)cc3)cc2CC(=O)N([C@@H](C)CO)C[C@H]1C,3,0,-10[16.7 µM],·,2,6
O=C(NC1=C(NC2CCS(=O)(=O)C2)C(=O)c2ccccc2C1=O)c1ccccc1 (centres undefined),-1,-5,57*,5,-44,·
CNC(=S)N(Cc1ccc(Cl)cc1)Cc1cccs1,12,10,19,10,-43*,-21
C[C@@H]1CN([C@H](C)CO)C(=O)c2cc(/C=C/c3ccccc3)cnc2O[C@H]1CN(C)S(C)(=O)=O,18,5,29[16.7 µM],1,-5,-16
COc1ccc2c3c([nH]c2c1)[C@@H](CO)N(C(=O)NC(C)C)CC31CN(C(=O)NC(C)C)C1,47*,·,-15[16.7 µM],·,2,·
